SMILES strings stand for the structures. Converted amounts (≈) assume the structure as drawn. The source made the active and inactive calls. No cut-off for these calls is given here.

Holding throughout (assay type): functional
The test system of experiment [1] is Mycobacterium tuberculosis variant bovis BCG. Nature of the experiment: Antitubercular activity against drug resistant dormant Mycobacterium bovis BCG ATCC 35734 at 3 to 30 ug/ml after 12 days by nitrate reductase assay.
Experiment [2] has the same test system. The experiment in a line: Antitubercular activity against dormant Mycobacterium bovis BCG ATCC 35734 after 12 days by nitrate reductase assay. The note with it: for MIC90: ATCC 35734, 288 h.
For experiment [3], the system named is Mycobacterium tuberculosis. The experiment in a line: Antitubercular activity against drug resistant active Mycobacterium tuberculosis H37Ra ATCC 25177 after 8 days by XTT reduction menadione assay. The conditions noted are these: H37Ra ATCC 25177, 192 h. The procedure, abridged:
(§1)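 H37Ra was tested by microdilution in 96-well plates, at 30–0.001 μg/mL in one-third dilutions. Each plate carried a rifampicin and isoniazid dilution series as positive controls. Growth was scored by XTT reduction menadione assay (XRMA) and cross-checked by a final absorbance reading at 600 nm.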
(In general: Formazan colour is commonly taken as a measure of viable cells.)

Experiment [4] has as its system Mycobacterium tuberculosis. The experiment in a line: Antitubercular activity against drug resistant dormant Mycobacterium tuberculosis H37Ra ATCC 25177 after 12 days by XTT reduction menadione assay. The note with it: H37Ra ATCC 25177, 288 h. In a few lines:
as §1

Experiment [5] concerns Mycobacterium tuberculosis variant bovis BCG. Nature of the experiment: Antitubercular activity against active Mycobacterium bovis BCG ATCC 35734 after 8 days by nitrate reductase assay. The note with it: for MIC90: ATCC 35734, 192 h.

`Oc1ccc(Cl)cc1-c1cc(-c2cc3ccccc3s2)[nH]n1` showed an Activity in experiment [1] of more than 97%.

For the compound `Cc1ccc(O)c(C(=O)CC(=O)c2cc3ccccc3s2)c1`, the MIC90 in experiment [2] was 0.71 µg/mL (≈ 2.29 µM).

In turn, `Oc1ccccc1-c1cc(-c2cc3ccccc3s2)[nH]n1` had an Activity in experiment [1] of more than 97%.

Turning to `Cc1ccc(C(=O)CC(=O)c2cc3ccccc3s2)c(O)c1`, the MIC90 in experiment [3] amounted to 8.97 µg/mL (≈ 28.9 µM); in experiment [4], 9.42 µg/mL (≈ 30.4 µM); in experiment [2] it was 1.61 µg/mL (≈ 5.19 µM); in experiment [5], 1.68 µg/mL (≈ 5.41 µM). In experiment [1], this compound gave an Activity of more than 97%.

`O=C(CC(=O)c1cc(Cl)ccc1O)c1cc2ccccc2s1`: the MIC90 in experiment [3] amounted to 5.3 µg/mL (≈ 16 µM); in experiment [4] it was 2.73 µg/mL (≈ 8.25 µM); in experiment [2], 2.7 µg/mL (≈ 8.16 µM); in experiment [5] it was 2.22 µg/mL (≈ 6.71 µM). In experiment [1], this compound had an Activity of more than 97%.

Consider `O=C(CC(=O)c1cc(Br)ccc1O)c1cc2ccccc2s1`, for which the MIC90 worked out at 8.04 µg/mL (≈ 21.4 µM) in experiment [3], 7.11 µg/mL (≈ 18.9 µM) in experiment [4], 1.77 µg/mL (≈ 4.72 µM) in experiment [2] and 1.16 µg/mL (≈ 3.09 µM) in experiment [5]. Further, in experiment [1], the Activity is on record as more than 97%.

Take `Cc1ccc(O)c(-c2cc(-c3cc4ccccc4s3)[nH]n2)c1`: in experiment [1], the Activity is recorded as more than 97%.

As to `NNC(=O)c1ccncc1` [ISONIAZID], the MIC90 is more than 10 µg/mL in experiment [3], more than 10 µg/mL in experiment [4], 0.0078 µg/mL (≈ 0.0569 µM) in experiment [2] and 0.075 µg/mL (≈ 0.547 µM) in experiment [5].

Take `O=C(CC(=O)c1ccccc1O)c1cc2ccccc2s1`: the MIC90 in experiment [3] was found to be 12.4 µg/mL (≈ 41.9 µM); in experiment [4], 2.87 µg/mL (≈ 9.68 µM); in experiment [2] it was 1.36 µg/mL (≈ 4.59 µM); in experiment [5], 2.34 µg/mL (≈ 7.9 µM). The Activity in experiment [1] is reported as more than 97%.

Consider `Cc1cc(O)c(C(=O)CC(=O)c2cc3ccccc3s2)cc1Cl`, for which the results for the MIC90 in experiment [2] and in experiment [5] were 0.9 µg/mL (≈ 2.61 µM) and 0.56 to 1.9 µg/mL (≈ 1.62 to 5.51 µM), respectively. In experiment [1], this compound returned an Activity of more than 97%.

For the compound `Cc1ccc2oc(-c3cc4ccccc4s3)cc(=O)c2c1`, the MIC90 in experiment [3] stood at 22.9 µg/mL (≈ 78.2 µM); in experiment [4], 7.22 µg/mL (≈ 24.7 µM); in experiment [2] it was 0.61 µg/mL (≈ 2.09 µM); in experiment [5], 0.62 µg/mL (≈ 2.12 µM).

Take `O=C(CC(=O)c1cc(Cl)cc(Cl)c1O)c1cc2ccccc2s1`: the outcome in experiment [2] and in experiment [5] was Active.

As to `Cc1cc2oc(-c3cc4ccccc4s3)cc(=O)c2cc1Cl`, the MIC90 in experiment [3] came to 9.58 µg/mL (≈ 29.3 µM); in experiment [4], 9.1 µg/mL (≈ 27.8 µM); in experiment [2], 0.6 µg/mL (≈ 1.84 µM); in experiment [5], 0.56 µg/mL (≈ 1.71 µM).

Turning to `CO[C@H]1/C=C/O[C@@]2(C)Oc3c(C)c(O)c4c(O)c(c(/C=N/N5CCN(C)CC5)c(O)c4c3C2=O)NC(=O)/C(C)=C\C=C\[C@H](C)[C@H](O)[C@@H](C)[C@@H](O)[C@@H](C)[C@H](OC(C)=O)[C@@H]1C` [RIFAMPIN], the MIC90 in experiment [3] was more than 10 µg/mL; in experiment [4] it was more than 10 µg/mL; in experiment [2], 0.0042 µg/mL (≈ 0.0051 µM); in experiment [5], 0.004 µg/mL (≈ 0.00486 µM).

As a reminder, the MIC90 is the lowest concentration that inhibits either 90% of growth or 90% of the strains tested, depending on the study. A higher MIC90 goes with weaker potency.

The record behind these values is ChEMBL document CHEMBL4431374, “Synthesis and Antitubercular Activity of New Benzo[b]thiophenes” (ACS Med Chem Lett, 2016).
